Assay results as given in ChEMBL document CHEMBL3611968, “Reengineered tricyclic anti-cancer agents” (Bioorg Med Chem, 2015).
One block for each compound: values may come before it. Activity calls are given as the source filed them. The calls are words filed in the database; no cut-off is given here.

What was measured:
NCI-H1650 [1] = assay: Cytotoxicity against human NCI-H1650 cells assessed as growth inhibition after 48 hrs by MTT assay; type: functional; conditions: NCI-H1650, 48 h
How it was run: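 H1650 cells were exposed to drug for 48 h at five concentrations bracketing 1–40 μM in 10 μM steps, with MTT read-out. GI50 is given only where the data form a sigmoidal dose response.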

NCI-H1650 [2] = assay: Cell cycle arrest in human NCI-H1650 cells assessed as accumulation at sub-G1 phase at 1 to 40 uM by propidium iodide staining-based flow cytometric analysis; type: functional
[3] = biological target: Sodium-dependent noradrenaline transporter (Homo sapiens) (UniProt P23975); assay: Displacement of [3H]-nisoxetine from norepinephrine transporter (unknown origin) at 0.1 mM relative to control
Chain of Sodium-dependent noradrenaline transporter (Homo sapiens) (P23975 whole entry): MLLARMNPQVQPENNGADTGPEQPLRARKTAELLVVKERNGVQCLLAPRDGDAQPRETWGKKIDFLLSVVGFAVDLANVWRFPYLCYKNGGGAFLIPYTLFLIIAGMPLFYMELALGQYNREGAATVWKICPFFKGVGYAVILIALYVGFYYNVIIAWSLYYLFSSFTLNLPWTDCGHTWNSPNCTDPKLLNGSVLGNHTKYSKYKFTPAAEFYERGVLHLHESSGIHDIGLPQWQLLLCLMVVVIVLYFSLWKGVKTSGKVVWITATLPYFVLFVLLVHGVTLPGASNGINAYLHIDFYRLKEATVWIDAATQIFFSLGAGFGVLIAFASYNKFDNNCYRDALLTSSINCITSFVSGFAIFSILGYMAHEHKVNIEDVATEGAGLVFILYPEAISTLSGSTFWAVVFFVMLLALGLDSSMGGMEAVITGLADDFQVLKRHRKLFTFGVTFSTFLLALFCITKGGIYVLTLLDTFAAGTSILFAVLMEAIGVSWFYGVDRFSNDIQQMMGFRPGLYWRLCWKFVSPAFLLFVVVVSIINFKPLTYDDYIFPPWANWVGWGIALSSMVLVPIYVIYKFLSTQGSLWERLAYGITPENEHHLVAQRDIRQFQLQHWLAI
How it was run: (§1)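 Competitive antagonist radioligand binding at monoamine transporters. Serotonin transporter is labelled with [³H]imipramine and norepinephrine transporter with [³H]nisoxetine. The compound was tested at three concentrations, and binding is expressed as percent inhibition of specific radioligand binding. Each value is the mean of two independent determinations.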

[4] = biological target: Sodium-dependent noradrenaline transporter (Homo sapiens) (UniProt P23975); assay: Displacement of [3H]-nisoxetine from norepinephrine transporter (unknown origin) at 1 mM relative to control; how it was run: as §1
[5] = biological target: Sodium-dependent noradrenaline transporter (Homo sapiens) (UniProt P23975); assay: Displacement of [3H]-nisoxetine from norepinephrine transporter (unknown origin) at 10 mM relative to control; how it was run: as §1
[6] = biological target: Sodium channel protein type 5 subunit alpha (Homo sapiens, UniProt Q14524); assay: Inhibition of Nav1.5 channel (unknown origin) expressed in HEK293 cells at […] by patch clamp assay; type: cell-based
Chain of Sodium channel protein type 5 subunit alpha (Q14524 whole entry): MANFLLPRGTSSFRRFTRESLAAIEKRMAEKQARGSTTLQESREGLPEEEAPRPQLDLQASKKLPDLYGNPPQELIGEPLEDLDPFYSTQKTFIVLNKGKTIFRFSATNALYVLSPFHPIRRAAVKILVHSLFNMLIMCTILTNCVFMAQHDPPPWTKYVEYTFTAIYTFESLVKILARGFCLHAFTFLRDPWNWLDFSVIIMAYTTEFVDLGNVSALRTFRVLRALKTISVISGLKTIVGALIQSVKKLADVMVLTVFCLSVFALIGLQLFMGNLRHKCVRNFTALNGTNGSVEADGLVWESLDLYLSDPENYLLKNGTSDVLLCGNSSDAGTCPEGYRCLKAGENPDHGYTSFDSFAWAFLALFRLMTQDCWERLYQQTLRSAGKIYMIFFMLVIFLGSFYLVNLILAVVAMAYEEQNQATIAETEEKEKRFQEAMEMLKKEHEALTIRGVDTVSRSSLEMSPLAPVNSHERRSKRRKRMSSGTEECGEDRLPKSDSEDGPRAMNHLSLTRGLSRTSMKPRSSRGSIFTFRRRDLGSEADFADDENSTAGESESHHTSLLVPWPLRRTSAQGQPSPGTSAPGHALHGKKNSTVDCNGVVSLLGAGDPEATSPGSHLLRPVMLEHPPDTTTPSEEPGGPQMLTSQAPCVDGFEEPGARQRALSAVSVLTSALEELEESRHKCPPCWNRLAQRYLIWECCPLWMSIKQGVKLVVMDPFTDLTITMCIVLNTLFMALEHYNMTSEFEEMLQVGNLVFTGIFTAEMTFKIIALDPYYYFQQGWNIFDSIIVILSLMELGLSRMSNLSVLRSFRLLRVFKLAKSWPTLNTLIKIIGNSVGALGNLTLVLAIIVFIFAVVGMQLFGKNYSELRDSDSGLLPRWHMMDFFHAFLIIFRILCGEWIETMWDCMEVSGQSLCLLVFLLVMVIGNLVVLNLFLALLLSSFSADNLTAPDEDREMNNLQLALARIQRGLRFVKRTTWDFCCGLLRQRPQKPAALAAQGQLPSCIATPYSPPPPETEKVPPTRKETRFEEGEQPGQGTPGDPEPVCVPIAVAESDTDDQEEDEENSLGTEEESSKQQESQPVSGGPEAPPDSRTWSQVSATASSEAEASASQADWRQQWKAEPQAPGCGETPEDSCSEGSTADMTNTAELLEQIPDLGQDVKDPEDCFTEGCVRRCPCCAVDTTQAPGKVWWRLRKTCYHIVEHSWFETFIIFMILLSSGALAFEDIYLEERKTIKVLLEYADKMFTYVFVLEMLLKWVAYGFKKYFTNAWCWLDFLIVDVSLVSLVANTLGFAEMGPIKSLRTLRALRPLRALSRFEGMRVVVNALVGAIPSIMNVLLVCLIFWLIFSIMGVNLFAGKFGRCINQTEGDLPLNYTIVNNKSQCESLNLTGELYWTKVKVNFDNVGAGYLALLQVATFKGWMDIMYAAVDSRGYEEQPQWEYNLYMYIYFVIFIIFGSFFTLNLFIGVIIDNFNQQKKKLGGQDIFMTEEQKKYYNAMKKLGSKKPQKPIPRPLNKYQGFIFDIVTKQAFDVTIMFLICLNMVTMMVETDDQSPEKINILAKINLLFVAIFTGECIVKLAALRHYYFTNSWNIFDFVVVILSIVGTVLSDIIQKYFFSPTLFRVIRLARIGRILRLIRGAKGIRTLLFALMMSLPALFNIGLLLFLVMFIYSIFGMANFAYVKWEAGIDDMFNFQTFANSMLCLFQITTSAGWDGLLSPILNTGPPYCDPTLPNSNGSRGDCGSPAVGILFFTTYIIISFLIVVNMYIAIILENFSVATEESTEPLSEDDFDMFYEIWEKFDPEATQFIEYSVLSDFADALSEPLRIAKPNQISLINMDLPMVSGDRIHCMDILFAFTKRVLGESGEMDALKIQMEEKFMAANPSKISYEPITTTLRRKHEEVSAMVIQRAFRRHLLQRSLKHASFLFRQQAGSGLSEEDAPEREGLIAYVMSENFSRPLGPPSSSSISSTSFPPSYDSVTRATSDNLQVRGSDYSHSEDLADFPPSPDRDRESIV

[7] = biological target: Sodium-dependent dopamine transporter (Homo sapiens) (UniProt Q01959); conditions: 1 mM
Chain of Sodium-dependent dopamine transporter (Homo sapiens) (Q01959 whole entry): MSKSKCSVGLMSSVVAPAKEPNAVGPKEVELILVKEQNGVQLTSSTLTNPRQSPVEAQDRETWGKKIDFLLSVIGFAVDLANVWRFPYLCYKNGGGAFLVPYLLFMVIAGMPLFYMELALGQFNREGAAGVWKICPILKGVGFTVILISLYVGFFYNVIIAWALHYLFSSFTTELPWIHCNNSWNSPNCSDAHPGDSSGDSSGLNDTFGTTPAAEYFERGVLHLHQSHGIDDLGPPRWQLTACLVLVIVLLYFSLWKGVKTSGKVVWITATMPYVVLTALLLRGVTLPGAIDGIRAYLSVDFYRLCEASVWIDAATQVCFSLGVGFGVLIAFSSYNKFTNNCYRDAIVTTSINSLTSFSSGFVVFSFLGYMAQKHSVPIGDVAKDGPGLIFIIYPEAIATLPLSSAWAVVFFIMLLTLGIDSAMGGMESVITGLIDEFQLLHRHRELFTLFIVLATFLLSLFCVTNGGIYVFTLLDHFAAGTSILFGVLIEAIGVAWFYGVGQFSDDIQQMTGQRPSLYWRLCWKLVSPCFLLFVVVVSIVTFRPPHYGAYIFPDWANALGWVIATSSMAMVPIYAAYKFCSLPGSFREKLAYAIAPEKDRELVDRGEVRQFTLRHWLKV

[8] = biological target: Sodium-dependent dopamine transporter (Homo sapiens) (UniProt Q01959); conditions: 10 mM
NCI-H1650 [9] = assay: Induction of apoptosis in human NCI-H1650 cells by Annexin V staining; type: functional, cell-based
NCI-H1650 [10] = assay: Induction of apoptosis in human NCI-H1650 cells by Annexin V staining in presence of pan caspase inhibition Z-VAD; type: functional, cell-based
[11] = biological target: RAC-alpha serine/threonine-protein kinase (Homo sapiens) (UniProt P31749); assay: Inhibition of AKT phosphorylation in human NCI-H1650 cells at 20 to 40 uM after 12 hrs by Western blot analysis; type: cell-based
Chain of RAC-alpha serine/threonine-protein kinase (Homo sapiens) (P31749 whole entry): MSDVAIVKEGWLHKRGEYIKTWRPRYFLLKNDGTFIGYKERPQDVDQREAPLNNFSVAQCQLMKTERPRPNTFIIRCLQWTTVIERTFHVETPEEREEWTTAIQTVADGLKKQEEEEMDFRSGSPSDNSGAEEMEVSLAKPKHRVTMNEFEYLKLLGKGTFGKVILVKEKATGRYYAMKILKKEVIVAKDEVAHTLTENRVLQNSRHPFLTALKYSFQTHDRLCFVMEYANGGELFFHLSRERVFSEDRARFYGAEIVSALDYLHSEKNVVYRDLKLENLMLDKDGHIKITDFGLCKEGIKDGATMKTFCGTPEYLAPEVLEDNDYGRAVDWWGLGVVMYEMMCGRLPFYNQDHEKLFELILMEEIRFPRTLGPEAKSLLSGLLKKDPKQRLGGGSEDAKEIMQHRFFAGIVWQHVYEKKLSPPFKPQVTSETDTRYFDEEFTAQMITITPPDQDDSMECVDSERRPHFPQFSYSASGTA

NCI-H1650 [12] = assay: Inhibition of ERK phosphorylation in human NCI-H1650 cells at 20 to 40 uM after 12 hrs by Western blot analysis; type: cell-based
NCI-H1650 [13] = assay: Antitumor activity against human NCI-H1650 cells xenografted in BALB/c nu/nu mouse assessed as change in tumor volume at 100 mg/kg, ip administered every other day for 3 weeks (reference value: 3.46 +/- 0.95); type: functional
How it was run: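 H1650 tumours were grown in mice. The 100 mg/kg treated group (n = 9) was compared with vehicle controls (n = 7) on mean fold change in tumour volume, using Student's t test.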

[14] = AUClast in mouse at 1 mg/kg, iv; type: ADME, organism-based; conditions: in vivo
[15] = AUCinfinity in mouse at 1 mg/kg, iv; type: ADME, organism-based; parameters: dose 1 mg/kg, time infinity, route intravenous; conditions: in vivo
[16] = Half life in mouse at 1 mg/kg, iv; type: ADME, organism-based; conditions: in vivo
[17] = Volume of distribution at steady state in mouse at 1 mg/kg, iv; type: ADME, organism-based; conditions: in vivo, read-out: Vdss
[18] = Clearance in mouse at 1 mg/kg, iv; type: ADME, organism-based; conditions: in vivo
[19] = Tmax in mouse at 25 mg/kg, ip; type: ADME, organism-based; conditions: in vivo
[20] = Cmax in mouse at 25 mg/kg, ip; type: ADME, organism-based; parameters: dose 25 mg/kg, route intraperitoneal; conditions: in vivo
[21] = AUClast in mouse at 25 mg/kg, ip; type: ADME, organism-based; conditions: in vivo
[22] = AUCinfinity in mouse at 25 mg/kg, ip; type: ADME, organism-based; parameters: dose 25 mg/kg, time infinity, route intraperitoneal; conditions: in vivo
[23] = Bioavailability in mouse at 25 mg/kg, ip; type: ADME, organism-based; conditions: in vivo
[24] = Tmax in mouse at 100 mg/kg, ip administered through DMA/solutol/water; type: ADME, organism-based; conditions: in vivo
[25] = Cmax in mouse at 100 mg/kg, ip administered through DMA/solutol/water; type: ADME, organism-based; parameters: dose 100 mg/kg, route intraperitoneal; conditions: in vivo
[26] = AUClast in mouse at 100 mg/kg, ip administered through DMA/solutol/water; type: ADME, organism-based; conditions: in vivo
[27] = AUCinfinity in mouse at 100 mg/kg, ip administered through DMA/solutol/water; type: ADME, organism-based; parameters: dose 100 mg/kg, route intraperitoneal, time infinity; conditions: in vivo
[28] = Bioavailability in mouse at 100 mg/kg, ip administered through DMA/solutol/water; type: ADME, organism-based; conditions: in vivo
[29] = Tmax in mouse at 25 mg/kg, po; type: ADME, organism-based; conditions: in vivo
[30] = Cmax in mouse at 25 mg/kg, po; type: ADME, organism-based; parameters: dose 25 mg/kg, route oral; conditions: in vivo
[31] = AUClast in mouse at 25 mg/kg, po; type: ADME, organism-based; conditions: in vivo
[32] = AUCinfinity in mouse at 25 mg/kg, po; type: ADME, organism-based; parameters: dose 25 mg/kg, route oral, time infinity; conditions: in vivo
[33] = Oral bioavailability in mouse at 25 mg/kg; type: ADME, organism-based; conditions: in vivo
[34] = Tmax in mouse at 100 mg/kg, po; type: ADME, organism-based; conditions: in vivo
[35] = Cmax in mouse at 100 mg/kg, po; type: ADME, organism-based; parameters: dose 100 mg/kg, route oral; conditions: in vivo
[36] = AUClast in mouse at 100 mg/kg, po; type: ADME, organism-based; conditions: in vivo
[37] = AUCinfinity in mouse at 100 mg/kg, po; type: ADME, organism-based; parameters: dose 100 mg/kg, route oral, time infinity; conditions: in vivo
[38] = Oral bioavailability in mouse at 100 mg/kg; type: ADME, organism-based; conditions: in vivo
[39] = Tmax in mouse at 100 mg/kg, ip administered through DMSO; type: ADME, organism-based; conditions: in vivo
[40] = Cmax in mouse at 100 mg/kg, ip administered through DMSO; type: ADME, organism-based; parameters: dose 100 mg/kg, route intraperitoneal; conditions: in vivo
[41] = AUClast in mouse at 100 mg/kg, ip administered through DMSO; type: ADME, organism-based; conditions: in vivo
[42] = Bioavailability in mouse at 100 mg/kg, ip administered through DMSO; type: ADME, organism-based; conditions: in vivo
[43] = AUCinfinity in mouse at 100 mg/kg, ip administered through DMSO; type: ADME, organism-based; parameters: dose 100 mg/kg, time infinity, route intraperitoneal; conditions: in vivo
[44] = biological target: Sodium-dependent serotonin transporter (Homo sapiens) (UniProt P31645); assay: Displacement of [3H]-imipramine from serotonin transporter (unknown origin) at 0.1 to 10 mM relative to control; how it was run: as §1
Chain of Sodium-dependent serotonin transporter (Homo sapiens) (P31645 whole entry, looked up): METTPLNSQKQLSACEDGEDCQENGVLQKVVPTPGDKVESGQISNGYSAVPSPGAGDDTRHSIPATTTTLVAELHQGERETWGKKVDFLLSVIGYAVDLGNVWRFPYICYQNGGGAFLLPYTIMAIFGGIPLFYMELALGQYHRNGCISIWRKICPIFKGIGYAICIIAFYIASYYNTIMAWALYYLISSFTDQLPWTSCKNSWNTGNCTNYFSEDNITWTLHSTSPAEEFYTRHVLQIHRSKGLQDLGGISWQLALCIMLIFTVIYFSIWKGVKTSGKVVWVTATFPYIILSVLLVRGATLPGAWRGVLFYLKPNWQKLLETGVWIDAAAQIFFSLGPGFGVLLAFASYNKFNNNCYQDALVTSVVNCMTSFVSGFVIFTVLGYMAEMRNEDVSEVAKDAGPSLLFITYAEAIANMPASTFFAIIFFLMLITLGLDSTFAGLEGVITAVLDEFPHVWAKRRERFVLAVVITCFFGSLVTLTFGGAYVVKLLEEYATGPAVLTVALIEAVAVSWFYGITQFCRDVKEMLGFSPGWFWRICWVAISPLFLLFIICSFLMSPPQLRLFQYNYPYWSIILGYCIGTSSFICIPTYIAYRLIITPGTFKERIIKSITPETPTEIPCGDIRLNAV

[45] = biological target: Sodium-dependent dopamine transporter (Homo sapiens) (UniProt Q01959); assay: Displacement of [3H]-BTCP from dopamine transporter (unknown origin) at 1 to 10 mM
How it was run: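 Dopamine transporter antagonist radioligand binding used [3H]BTCP, tested at 0.1, 1.0 and 10 mM, as percent inhibition. Each value is the average of two independent determinations.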

[46] = biological target: Sodium-dependent noradrenaline transporter (Homo sapiens) (UniProt P23975); assay: Displacement of [3H]-nisoxetine from norepinephrine transporter (unknown origin) at 1 to 10 mM; how it was run: as §1
Homo sapiens [47] = organism: Homo sapiens; assay: Displacement of [3H]-nitrendipine from L-type Ca2+ channel dihydropyridine site (unknown origin) at […]
Homo sapiens [48] = organism: Homo sapiens; assay: Displacement of [3H]-diltiazem from L-type Ca2+ channel diltiazem site (unknown origin) at […]
Homo sapiens [49] = organism: Homo sapiens; assay: Displacement of [3H]-D888 from L-type Ca2+ channel verapamil site (unknown origin) at […]
Homo sapiens [50] = organism: Homo sapiens; assay: Displacement of [3H]-glibencamide from K (ATP) channel (unknown origin) at […]
[51] = biological target: Voltage-gated inwardly rectifying potassium channel KCNH2 (Homo sapiens, UniProt Q12809); assay: Displacement of [3H]-astemizole from human ERG at […]
[52] = tested on: Voltage-gated potassium channel; assay: Displacement of [125-I]-dendrotoxin from Kv channel (unknown origin) at 0.1 to 10 mM; type: protein assay; conditions: human
Homo sapiens [53] = organism: Homo sapiens; assay: Displacement of [125-I]-apamin from SKCa channel (unknown origin) at 0.1 to 10 mM
[54] = biological target: T1, Muscarinic acetylcholine receptor M2 (Homo sapiens) (UniProt P08172); assay: Displacement of [3H]-AF-DX384 from muscarinic acetylcholine M2 receptor (unknown origin) at […]
T1 sequence (whole entry): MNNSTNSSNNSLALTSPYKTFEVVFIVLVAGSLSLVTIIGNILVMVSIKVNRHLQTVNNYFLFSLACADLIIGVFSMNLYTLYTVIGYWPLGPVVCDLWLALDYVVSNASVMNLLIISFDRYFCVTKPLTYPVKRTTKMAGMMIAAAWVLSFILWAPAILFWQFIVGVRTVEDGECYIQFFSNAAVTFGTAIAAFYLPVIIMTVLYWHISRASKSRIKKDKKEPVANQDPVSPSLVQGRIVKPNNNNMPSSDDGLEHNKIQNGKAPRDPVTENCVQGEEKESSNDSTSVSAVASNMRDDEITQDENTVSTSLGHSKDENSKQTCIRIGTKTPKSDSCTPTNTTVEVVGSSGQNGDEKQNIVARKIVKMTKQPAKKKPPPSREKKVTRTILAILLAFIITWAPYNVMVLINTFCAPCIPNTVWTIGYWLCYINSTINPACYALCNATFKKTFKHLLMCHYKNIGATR

[55] = biological target: Histamine H1 receptor (Homo sapiens) (UniProt P35367); assay: Displacement of [3H]-pyrilamine from histamine H1 receptor (unknown origin) at […]
Chain of Histamine H1 receptor (Homo sapiens) (P35367 whole entry): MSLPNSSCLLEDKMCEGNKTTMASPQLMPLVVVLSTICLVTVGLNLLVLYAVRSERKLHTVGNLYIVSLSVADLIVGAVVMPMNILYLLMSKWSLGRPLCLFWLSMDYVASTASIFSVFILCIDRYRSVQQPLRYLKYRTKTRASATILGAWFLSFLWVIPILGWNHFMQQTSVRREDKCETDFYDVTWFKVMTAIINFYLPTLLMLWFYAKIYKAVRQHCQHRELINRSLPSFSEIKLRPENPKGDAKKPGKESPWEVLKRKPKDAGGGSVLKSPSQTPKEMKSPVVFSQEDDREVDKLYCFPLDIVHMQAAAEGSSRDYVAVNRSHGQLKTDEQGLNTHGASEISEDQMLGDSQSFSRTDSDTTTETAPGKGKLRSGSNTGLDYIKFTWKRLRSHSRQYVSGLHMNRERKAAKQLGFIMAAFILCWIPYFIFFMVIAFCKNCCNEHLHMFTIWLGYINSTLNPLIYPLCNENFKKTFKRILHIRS

[56] = biological target: Histamine H2 receptor (Homo sapiens) (UniProt P25021); assay: Displacement of [125I]-APT from histamine H2 receptor (unknown origin) at […]

inhibition [3]: 5%
inhibition [4]: 90%
inhibition [5]: 100%
inhibition [7]: 14%
inhibition [8]: 60%
SMILES: CN(C)CCCN1c2ccccc2CCc2ccc(Cl)cc21 [CLOMIPRAMINE]
GI50 (NCI-H1650 [1]): > 40 µM
Activity (NCI-H1650 [2]): Active
inhibition (INH) [6]: Active

SMILES: O=S(=O)(NCCCN1c2ccccc2CCc2ccc(Cl)cc21)c1ccc(OC(F)(F)F)cc1
GI50 (NCI-H1650 [1]): 12.6 µM
Activity (NCI-H1650 [2]): Active
Activity (NCI-H1650 [9]): Active
Activity (NCI-H1650 [10]): inactive
inhibition [11]: Active
inhibition (NCI-H1650 [12]): Active
fold change (FC) (NCI-H1650 [13]): 1.49
AUC(0-t) [14]: 375 ng·h/mL
AUC(0-inf) [15]: 399 ng·h/mL
half-life [16]: 0.61 h
Vd [17]: 1.31 L/kg
clearance [18]: 42 mL/min/kg
Tmax [19]: 1 h
Cmax [20]: 754 ng/mL
AUC(0-t) [21]: 3570 ng·h/mL
AUC(0-inf) [22]: 3680 ng·h/mL
bioavailability [23]: 38%
Tmax [24]: 2 h
Cmax [25]: 2350 ng/mL
AUC(0-t) [26]: 12800 ng·h/mL
AUC(0-inf) [27]: 14100 ng·h/mL
bioavailability [28]: 34%
Tmax [29]: 1 h
Cmax [30]: 476 ng/mL
AUC(0-t) [31]: 1380 ng·h/mL
AUC(0-inf) [32]: 1430 ng·h/mL
bioavailability [33]: 15%
Tmax [34]: 2 h
Cmax [35]: 1940 ng/mL
AUC(0-t) [36]: 6790 ng·h/mL
AUC(0-inf) [37]: 7210 ng·h/mL
bioavailability [38]: 18%
Tmax [39]: 4 h
Cmax [40]: 3100 ng/mL
AUC(0-t) [41]: 38800 ng·h/mL
bioavailability [42]: 100%
AUC(0-inf) [43]: 40700 ng·h/mL
inhibition [44]: < 5%
inhibition [45]: Active
inhibition [46]: Active
inhibition (Homo sapiens [47]): inactive
inhibition (Homo sapiens [48]): inactive
inhibition (Homo sapiens [49]): inactive
inhibition (Homo sapiens [50]): inactive
inhibition (INH) [51]: Not Active
inhibition (INH) [52]: Not Active
inhibition (Homo sapiens [53]): inactive
inhibition (INH) [6]: Not Active
inhibition [54]: inactive
inhibition [55]: inactive
inhibition [56]: inactive
